Assay results published in PMC2835692 (Journal of cardiovascular pharmacology, 2009).
Where two headings read alike, the source gives them in different places.

What was measured:
[1] = target: recombinant human MMP-2 catalytic domain (Homo sapiens, UniProt P08253); assay: Recombinant MMP fluorescent assay, MMP-2; format: biochemical; settings: read-out: IC50 MMP-2; 1 hour preincubation at 37°C
[2] = target: recombinant human MMP-9 catalytic domain (Homo sapiens, UniProt P14780); assay: Recombinant MMP fluorescent assay, MMP-9; format: biochemical; settings: read-out: IC50 MMP-9; 1 hour preincubation at 37°C
[3] = target: T1, recombinant human MMP-7 catalytic domain (Homo sapiens, UniProt P09237); assay: Recombinant MMP fluorescent assay, MMP-7; format: biochemical
T1 sequence (P09237 95-267): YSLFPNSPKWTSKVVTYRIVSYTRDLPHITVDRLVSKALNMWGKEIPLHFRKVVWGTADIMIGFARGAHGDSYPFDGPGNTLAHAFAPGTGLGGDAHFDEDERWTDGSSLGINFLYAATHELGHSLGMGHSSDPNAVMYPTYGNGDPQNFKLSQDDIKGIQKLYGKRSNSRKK
Outline: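 Kit-based fluorogenic substrate assay. Test compound was dissolved in DMSO, with 0.005% final DMSO in buffer (50 mM HEPES, 10 mM CaCl2, 0.05% Brij-35, pH 7.5). Substrate was added to start the reaction. Fluorescence (ex 335/em 405 nm) was read every 60 s for 30 min, with 1 s shaking between reads. Rates came from linear kinetic regions; IC50 from activity versus log[inhibitor]. o-Phenanthroline confirmed MMP-dependent cleavage.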

[4] = system: isolated infarcted rat hearts; assay: Langendorff isolated perfused rat heart, infarction; settings: 5 μM
[5] = target: recombinant human MMP-8 catalytic domain (Homo sapiens, UniProt P22894); assay: Recombinant MMP fluorescent assay, MMP-8; format: biochemical; settings: read-out: IC50 MMP-8; 1 hour preincubation at 37°C
[6] = target: T2, recombinant human MMP-1 catalytic domain (Homo sapiens, UniProt P03956); assay: Recombinant MMP fluorescent assay, MMP-1; format: biochemical; settings: read-out: IC50 MMP-1; 1 hour preincubation at 37°C
T2 sequence (P03956 100-269 limits assumed): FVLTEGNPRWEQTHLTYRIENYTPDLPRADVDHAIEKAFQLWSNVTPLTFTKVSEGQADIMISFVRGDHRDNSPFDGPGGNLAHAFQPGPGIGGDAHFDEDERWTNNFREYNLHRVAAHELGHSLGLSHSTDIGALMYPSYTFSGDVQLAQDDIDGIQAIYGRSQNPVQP

[7] = target: recombinant human MMP-3 catalytic domain (Homo sapiens, UniProt P08254); assay: Recombinant MMP fluorescent assay, MMP-3; format: biochemical; settings: read-out: IC50 MMP-3; 1 hour preincubation at 37°C
[8] = system: cocultured neonatal rat cardiac fibroblasts/myocytes; assay: MTT cell viability assay; format: cell-based; settings: 24 hours incubation
[9] = target: recombinant human MMP-12 catalytic domain (Homo sapiens, UniProt P39900); assay: Recombinant MMP fluorescent assay, MMP-12; format: biochemical
[10] = system: isolated stunned rat hearts; assay: Langendorff isolated perfused rat heart, stunning; settings: for Improvement in RPP versus controls: at 30-minute reperfusion; for Coronary flow rates versus controls: during reperfusion; for cTnI release versus controls: after ischemia
[11] = target: recombinant human MMP-13 catalytic domain (Homo sapiens, UniProt P45452); assay: Recombinant MMP fluorescent assay, MMP-13; format: biochemical; settings: read-out: IC50 MMP-13; 1 hour preincubation at 37°C
[12] = read-out: IC50 MMP-7, 1 hour preincubation at 37°C
[13] = read-out: IC50 MMP-12, 1 hour preincubation at 37°C

Sequence of recombinant human MMP-12 catalytic domain (P39900 106-263 limits assumed): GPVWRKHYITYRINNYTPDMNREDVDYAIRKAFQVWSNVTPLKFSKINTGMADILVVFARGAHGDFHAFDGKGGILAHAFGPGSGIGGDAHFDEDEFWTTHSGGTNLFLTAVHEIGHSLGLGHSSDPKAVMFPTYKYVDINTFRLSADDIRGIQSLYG
Sequence of recombinant human MMP-9 catalytic domain (P14780 107-444 limits assumed): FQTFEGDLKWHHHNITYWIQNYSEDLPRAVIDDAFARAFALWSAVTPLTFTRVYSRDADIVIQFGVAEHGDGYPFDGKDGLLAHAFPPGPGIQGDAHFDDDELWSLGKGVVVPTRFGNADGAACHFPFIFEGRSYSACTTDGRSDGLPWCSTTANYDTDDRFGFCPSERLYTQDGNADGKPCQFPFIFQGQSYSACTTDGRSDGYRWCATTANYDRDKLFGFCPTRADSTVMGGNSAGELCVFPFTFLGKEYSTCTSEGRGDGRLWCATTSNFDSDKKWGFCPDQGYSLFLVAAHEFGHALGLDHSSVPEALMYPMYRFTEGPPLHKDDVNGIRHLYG
Sequence of recombinant human MMP-8 catalytic domain (P22894 100-262 limits assumed): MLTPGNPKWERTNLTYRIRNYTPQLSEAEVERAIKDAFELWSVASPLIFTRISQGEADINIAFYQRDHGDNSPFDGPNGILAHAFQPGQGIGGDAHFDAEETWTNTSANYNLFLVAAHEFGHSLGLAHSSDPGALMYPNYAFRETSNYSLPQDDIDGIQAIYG
Sequence of recombinant human MMP-2 catalytic domain (P08253 110-446 limits assumed): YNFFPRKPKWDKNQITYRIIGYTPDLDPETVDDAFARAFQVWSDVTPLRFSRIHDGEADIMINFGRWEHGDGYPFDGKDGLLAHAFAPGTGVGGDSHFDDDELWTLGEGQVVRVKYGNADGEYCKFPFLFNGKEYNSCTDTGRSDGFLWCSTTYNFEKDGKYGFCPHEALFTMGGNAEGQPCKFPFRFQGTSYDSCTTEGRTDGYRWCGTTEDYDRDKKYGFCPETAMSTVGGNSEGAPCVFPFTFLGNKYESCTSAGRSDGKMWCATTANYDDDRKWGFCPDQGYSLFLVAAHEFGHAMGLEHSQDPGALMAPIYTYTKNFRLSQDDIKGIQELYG
Sequence of recombinant human MMP-3 catalytic domain (P08254 100-272 limits assumed): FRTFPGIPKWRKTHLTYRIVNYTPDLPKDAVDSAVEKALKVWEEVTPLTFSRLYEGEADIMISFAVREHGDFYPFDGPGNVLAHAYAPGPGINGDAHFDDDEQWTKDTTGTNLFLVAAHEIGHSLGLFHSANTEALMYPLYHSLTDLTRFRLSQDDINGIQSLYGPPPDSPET

In the case of `O=C(NCc1ccc(-c2ccccc2)cc1)c1cccc(=O)n1O` [1,2-HOPO-2], the IC50 [1] is reported as 920 nM, the IC50 [2] is reported as 27100 nM and the IC50 [3, 12] is reported as > 50000 nM. For the same compound, the “Reduction of collagen degradation versus controls” value ([4]; 30-minute global ischemia (infarction), opalation) was ~ 60%, the “Collagen degradation (opalation)” value ([4]; 30-minute global ischemia (infarction), controls 1.53 ± 0.66) was 0.56 ± 0.29 AFU and the “Troponin I release” value ([4]; 30-minute global ischemia, data not shown) was “significantly reduced troponin I release”. The “Coronary flow rates versus controls” value ([4]; conditions of infarction, data not shown) was “higher coronary flow rates versus controls”, the “Improved recovery in RPP versus controls” value ([4]; infarcted hearts, at 30-minute reperfusion) was ~ 17% and the “RPP in treated hearts” value ([4]; infarcted hearts, at 30-minute reperfusion, controls 28%) was 45%. The IC50 [5] was 86 nM, the IC50 [6] was > 50000 nM and the IC50 [7] was 560 nM. The “Concentration without compromise of cell viability (lack of cytotoxicity)” value ([8]; 0.01-1000 μM tested) was < 10 µM, the IC50 [9, 13] was 18 nM and the “Peak systolic pressure (PSP)” value ([10]; 5 μM, data not shown) was “significant rise in PSP”. The “Reduction in myocardial edema versus controls” value ([10]; 5 μM, stunned hearts) was ~ 10%, the “Collagen damage (opalation)” value ([10]; 5 μM, stunned hearts (20-minute GNFI), controls 1.49 ± 1.0) was 1.45 ± 0.89 AFU and the “Improvement in RPP versus controls” value ([10]; 5 μM, stunned hearts) was ~ 23%. For the same compound, the “Coronary flow rates versus controls” value ([10]; 5 μM, stunned hearts) was “higher coronary flow rates versus controls”, the “Reduction in ventricular wet weight versus controls” value ([10]; 5 μM, stunned hearts, end of reperfusion) was ~ 15% and the Ventricular wet weight ([10]; 5 μM, stunned hearts, end of reperfusion, controls 820 ± 72) was 700 ± 34 mg. The “Wet to dry weight ratio (edema)” value ([10]; 5 μM, stunned hearts, controls 5.4 ± 0.21) was 4.9 ± 0.02, the “Reduction of muscle damage” value ([10]; abstract, troponin I) was ~ 25% and the “Improvement in coronary flow rates” value ([10]; abstract, versus controls) was ~ 22%. The “cTnI release versus controls” value ([10]; stunned hearts) was “significant reductions in cTnI release versus controls” and the IC50 [11] was 4100 nM.
With `COc1ccc(S(=O)(=O)N(Cc2cccnc2)[C@@H](C(=O)NO)C(C)C)cc1` [CGS27023A] the IC50 ([3]; IC50 MMP-7, 1 hour preincubation at 37°C) was 500 nM, the IC50 ([9]; IC50 MMP-12, 1 hour preincubation at 37°C) was < 50 nM and the IC50 ([9]; IC50 MMP-12, as stated in discussion text) was ≤ 50 nM. For the same compound, the “Improvement in RPP versus controls” value ([10]; 5 μM, stunned hearts) was ~ 8%, the “Coronary flow rates versus controls” value ([10]; 5 μM, stunned hearts) was “did not improve coronary flow rates” and the “cTnI release versus controls” value ([10]; stunned hearts) was “no significant changes in cTnI release”.
For `CC(C)[C@H](NS(=O)(=O)c1ccc(-c2ccc(Br)cc2)cc1)C(=O)O` [PD166793, reference compound], the IC50 [2] was 3000 nM, the IC50 [3, 12] was 3000 nM and the IC50 [5] was < 50 nM. The “Concentration with loss of cell viability” value [8] was “greater than 10 μM”, the IC50 [9, 13] was < 50 nM and the “Improvement in RPP versus controls” value ([10]; 5 μM, stunned hearts) was ~ 8%. For the same compound, the “Coronary flow rates versus controls” value ([10]; 5 μM, stunned hearts) was “did not improve coronary flow rates” and the “cTnI release versus controls” value ([10]; stunned hearts) was “no significant changes in cTnI release”.
